Results published in ChEMBL document CHEMBL1126681, “Novel acyclonucleotides: synthesis and antiviral activity of alkenylphosphonic acid derivatives of purines and a pyrimidine” (J Med Chem, 1993).
In brackets after ≈: the same amount, converted by molar mass. Activity calls are given as the source filed them. No cut-off for these calls is given here.

Key:
Visna-maedi virus [1] = assay: Compound was evaluated for anti-retrovirus activity against Visna virus (K184) strain in infected sheep choroid plexus cells; Not active; type: functional, organism-based
[2] = Compound was evaluated for the inhibition of cell replication sheep choroid plexus (SCP) cells.; type: functional; details: Ovis aries; read-out: CD50 (the source's name)
Procedure, shortened: (§1)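 Cytotoxicity in uninfected cells, measured as inhibition of DNA synthesis by [3H]thymidine incorporation. CD50 is the concentration giving 50% inhibition of cell replication.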

PBL = assay: Compound was evaluated for the inhibition of cell replication human peripheral blood lymphocytes (PBL's).; type: functional; details: read-out: CD50 (the source's name); procedure, shortened: as §1
Visna-maedi virus [3] = assay: Compound was evaluated for anti-retrovirus activity against Visna virus (K184) strain in infected sheep choroid plexus cells.; type: functional
Procedure, shortened: (§2)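 Infected sheep choroid plexus (SCP) cells. MIC is the lowest concentration that completely prevents virus cytopathic effect.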

MRC5 [4] = assay: Compound was evaluated for the inhibition of cell replication of human fibroblast (MRC-5) cells.; type: functional; details: read-out: CD50 (the source's name); procedure, shortened: as §1
Human alphaherpesvirus 1 [5] = assay: Compound was evaluated for anti-herpesvirus activity against Herpes simplex virus-1 (SC16) strain; Not active; type: functional, organism-based
Cytomegalovirus [6] = assay: Compound was evaluated for anti-herpesvirus activity against Cytomegalovirus (AD169) strain plaques in infected human fibroblast (MRC-5) cells.; type: functional, organism-based; details: Human betaherpesvirus 5, MRC5
Procedure, shortened: (§3)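 Plaque-reduction assay in human fibroblast (MRC-5) cells infected with virus. IC50 is the compound concentration that halves the plaque count.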

MRC5 [7] = assay: Compound was evaluated for the inhibition of cell replication of human fibroblast (MRC-5) cells; type: functional; details: read-out: CD50 (the source's name); procedure, shortened: as §1
[8] = Compound was evaluated for the inhibition of cell replication sheep choroid plexus (SCP) cells; type: functional; details: Ovis aries; read-out: CD50 (the source's name); procedure, shortened: as §1
[9] = test system: Human immunodeficiency virus 1; assay: Compound was evaluated for anti-retrovirus activity against HIV-1 (D34) Diagen strain; Not active; type: functional, organism-based
Human alphaherpesvirus 2 [10] = assay: Compound was evaluated for anti-herpesvirus activity against Herpes simplex virus-2 (MS) strain; Not active; type: functional, organism-based; procedure, shortened: as §3
Human alphaherpesvirus 3 [11] = assay: Compound was evaluated for anti-herpesvirus activity against Varicella Zoster virus (Ellen) strain; Not active; type: functional, organism-based; procedure, shortened: as §3
Visna-maedi virus [12] = assay: Compound was evaluated for anti-retrovirus activity against Visna virus (K184) strain in infected sheep choroid plexus cells; type: functional; procedure, shortened: as §2
Cytomegalovirus [13] = assay: Compound was evaluated for anti-herpesvirus activity against Cytomegalovirus (AD169) strain plaques in infected human fibroblast (MRC-5) cells; Not active; type: functional, organism-based; procedure, shortened: as §3
[14] = Compound was evaluated for the inhibition of cell replication human peripheral blood lymphocytes (PBL's); type: functional; details: read-out: CD50 (the source's name); procedure, shortened: as §1
[15] = test system: Human immunodeficiency virus 1; assay: Compound was evaluated for anti-retrovirus activity against HIV-1 (D34) Diagen strain; type: functional, organism-based
Human alphaherpesvirus 2 [16] = assay: Compound was evaluated for anti-herpesvirus activity against Herpes simplex virus-2 (MS) strain; type: functional, organism-based; procedure, shortened: as §3
Human alphaherpesvirus 3 [17] = assay: Compound was evaluated for anti-herpesvirus activity against Varicella Zoster virus (Ellen) strain; type: functional, organism-based; procedure, shortened: as §3
Cytomegalovirus [18] = assay: Compound was evaluated for anti-herpesvirus activity against Cytomegalovirus (AD169) strain plaques in infected human fibroblast (MRC-5) cells; type: functional, organism-based; details: Human betaherpesvirus 5, MRC5; procedure, shortened: as §3
Human alphaherpesvirus 1 [19] = assay: Compound was evaluated for anti-herpesvirus activity against Herpes simplex virus-1 (SC16) strain; type: functional, organism-based
Cytomegalovirus [20] = assay: Compound was evaluated for anti-herpes virus activity against Cytomegalovirus (AD169) strain plaques in infected human fibroblast (MRC-5) cells; Not active; type: functional, organism-based; procedure, shortened: as §3
Human alphaherpesvirus 1 [21] = assay: Compound was evaluated for anti-herpesvirus activity against Herpes simplex virus-1 (SC16) strain.; type: functional, organism-based
Human alphaherpesvirus 2 [22] = assay: Compound was evaluated for anti-herpesvirus activity against Herpes simplex virus-2 (MS) strain.; type: functional, organism-based; procedure, shortened: as §3
Human alphaherpesvirus 3 [23] = assay: Compound was evaluated for anti-herpesvirus activity against Varicella Zoster virus (Ellen) strain.; type: functional, organism-based; procedure, shortened: as §3
[24] = Second dissociation constant was determined; type: ADME
[25] = Compound was evaluated for the inhibition of DNA synthesis in uninfected cells; type: functional; details: read-out: CD50 (the source's name); procedure, shortened: as §1

Compound: Nc1ncnc2c1ncn2CC/C=C\P(=O)(O)O
- MIC (Visna-maedi virus [1]): inactive

Compound: Cc1cn([C@H]2C[C@H](N=[N+]=[N-])[C@@H](CO)O2)c(=O)[nH]c1=O [ZIDOVUDINE]
- CC50 [2]: > 370 µM
- CC50 (PBL): 13 µM
- MIC (Visna-maedi virus [3]): 5.6 µM (≈ 1.5 µg/mL)
- CC50 (MRC5 [4]): 72 µM

Compound: Nc1nc(O)c2ncn(OCC/C=C\P(=O)(O)O)c2n1
- IC50 (Human alphaherpesvirus 1 [5]): Not Active
- IC50 (Cytomegalovirus [6]): 178 µM
- CC50 (MRC5 [7]): 26 µM
- CC50 [8]: 11.7 µM
- IC50 [9]: Not Active
- IC50 (Human alphaherpesvirus 2 [10]): Not Active
- IC50 (Human alphaherpesvirus 3 [11]): Not Active
- MIC (Visna-maedi virus [12]): 0.1 µM (≈ 0.0301 µg/mL)

Compound: Nc1ncnc2c1ncn2OCC/C=C/P(=O)(O)O
- IC50 (Human alphaherpesvirus 1 [5]): Not Active
- IC50 (Cytomegalovirus [13]): Not Active
- CC50 (MRC5 [7]): 330 µM
- CC50 [14]: 130 µM
- IC50 (Human alphaherpesvirus 2 [10]): Not Active
- IC50 [15]: 10.2 µM
- IC50 (Human alphaherpesvirus 3 [11]): Not Active
- MIC (Visna-maedi virus [12]): 82 µM (≈ 23.4 µg/mL)

Compound: C=C(/C=C/P(=O)(O)O)Cn1cnc2c(O)nc(N)nc21
- MIC (Visna-maedi virus [1]): inactive

Compound: Nc1ccn(OC(/C=C/P(=O)(O)O)CO)c(=O)n1 (stereo not drawn)
- MIC (Visna-maedi virus [1]): inactive

Compound: Nc1nc(O)c2ncn(CC/C=C/P(=O)(O)O)c2n1
- IC50 (Human alphaherpesvirus 1 [5]): Not Active
- IC50 (Human alphaherpesvirus 2 [16]): 90 µM
- CC50 (MRC5 [7]): 4.5 µM
- CC50 [8]: 1.3 µM
- IC50 (Human alphaherpesvirus 3 [17]): 190 µM
- IC50 [9]: Not Active
- IC50 (Cytomegalovirus [18]): 52 µM
- MIC (Visna-maedi virus [12]): 0.35 µM (≈ 0.0998 µg/mL)

Compound: Nc1nc(O)c2ncn(CC(/C=C/P(=O)(O)O)CO)c2n1 (stereo not drawn)
- IC50 (Human alphaherpesvirus 2 [16]): 66 µM
- CC50 (MRC5 [7]): 20 µM
- IC50 (Human alphaherpesvirus 3 [17]): 17 µM
- IC50 [9]: Not Active
- IC50 (Cytomegalovirus [18]): < 9 µM
- IC50 (Human alphaherpesvirus 1 [19]): 60 µM

Compound: Nc1nc(N)c2ncn(CC/C=C/P(=O)(O)O)c2n1
- IC50 (Human alphaherpesvirus 1 [5]): Not Active
- CC50 (MRC5 [7]): 222 µM
- CC50 [8]: 95 µM
- IC50 (Cytomegalovirus [20]): Not Active
- IC50 (Human alphaherpesvirus 2 [10]): Not Active
- IC50 [15]: 9.8 µM
- IC50 (Human alphaherpesvirus 3 [11]): Not Active
- MIC (Visna-maedi virus [12]): 2.1 µM (≈ 0.597 µg/mL)

Compound: Nc1ncnc2c1ncn2CC(/C=C/P(=O)(O)O)CO (stereo not drawn)
- IC50 (Human alphaherpesvirus 2 [16]): 91 µM
- CC50 (MRC5 [7]): 189 µM
- IC50 (Human alphaherpesvirus 3 [17]): 16 µM
- IC50 [9]: Not Active
- IC50 (Cytomegalovirus [18]): 35 µM
- IC50 (Human alphaherpesvirus 1 [19]): 137 µM

Compound: Nc1nc2c(ncn2CC/C=C\P(=O)(O)O)c(=O)[nH]1
- MIC (Visna-maedi virus [1]): inactive

Compound: Nc1nc2c(ncn2COCCO)c(=O)[nH]1 [ACYCLOVIR]
- IC50 (Human alphaherpesvirus 1 [21]): 3.9 µM
- IC50 (Human alphaherpesvirus 2 [22]): 4.3 µM
- IC50 (Cytomegalovirus [6]): 93 µM
- IC50 (Human alphaherpesvirus 3 [23]): 21 µM
- CC50 (MRC5 [4]): 355 µM

Compound: Nc1nc(O)c2ncn(OC(/C=C/P(=O)(O)O)CO)c2n1 (stereo not drawn)
- MIC (Visna-maedi virus [1]): inactive
- pKa ([24]; read-out: pKa E2): 6.6

Compound: Nc1nc(O)c2ncn(OCC/C=C/P(=O)(O)O)c2n1
- IC50 (Human alphaherpesvirus 2 [16]): < 10 µM
- CC50 (MRC5 [7]): 0.1 µM
- CC50 [8]: 0.13 µM
- IC50 (Human alphaherpesvirus 3 [17]): < 10 µM
- CC50 [14]: 0.23 µM
- IC50 [15]: 0.1 µM
- IC50 (Cytomegalovirus [18]): 0.53 µM
- IC50 (Human alphaherpesvirus 1 [19]): < 10 µM
- MIC (Visna-maedi virus [12]): < 0.01 µM

Compound: Nc1ncnc2c1ncn2OC(/C=C/P(=O)(O)O)CO (stereo not drawn)
- MIC (Visna-maedi virus [1]): inactive

Compound: Nc1ncnc2c1ncn2OCCOCP(=O)(O)O
- IC50 (Human alphaherpesvirus 1 [5]): Not Active
- IC50 (Cytomegalovirus [13]): Not Active
- IC50 (Human alphaherpesvirus 2 [16]): 270 µM
- CC50 (MRC5 [7]): 173 µM
- CC50 [8]: 173 µM
- IC50 (Human alphaherpesvirus 3 [17]): 280 µM
- IC50 [15]: 0.24 µM
- MIC (Visna-maedi virus [12]): 8 µM (≈ 2.31 µg/mL)

Compound: Nc1ncnc2c1ncn2CC/C=C/P(=O)(O)O
- IC50 (Human alphaherpesvirus 1 [5]): Not Active
- IC50 (Cytomegalovirus [13]): Not Active
- CC50 (MRC5 [7]): 260 µM
- CC50 [8]: 137 µM
- IC50 [9]: Not Active
- IC50 (Human alphaherpesvirus 2 [10]): Not Active
- IC50 (Human alphaherpesvirus 3 [11]): Not Active
- MIC (Visna-maedi virus [12]): 20 µM (≈ 5.38 µg/mL)

Compound: Nc1nc(O)c2ncn(OCC(/C=C/P(=O)(O)O)CO)c2n1 (stereo not drawn)
- IC50 (Human alphaherpesvirus 2 [16]): 177 µM
- CC50 (MRC5 [7]): 19 µM
- IC50 (Human alphaherpesvirus 3 [17]): 15 µM
- IC50 [15]: 8.9 µM
- IC50 (Cytomegalovirus [18]): 44 µM
- IC50 (Human alphaherpesvirus 1 [19]): 295 µM

Compound: Nc1nc2c(ncn2CCOCP(=O)(O)O)c(=O)[nH]1 [GS-438]
- pKa [24]: 6.5
- CC50 [25]: 8.6 µM
